Key:
L425A mutant PLD1 = target: T1, L425A mutant PLD1 (Homo sapiens, UniProt Q13393, L425A); experiment: PLD activity assay in L425A mutant PLD1-transfected cells; assay type: cell-based
T1 sequence (Q13393 1-1036 isoform Q13393-2 L425A): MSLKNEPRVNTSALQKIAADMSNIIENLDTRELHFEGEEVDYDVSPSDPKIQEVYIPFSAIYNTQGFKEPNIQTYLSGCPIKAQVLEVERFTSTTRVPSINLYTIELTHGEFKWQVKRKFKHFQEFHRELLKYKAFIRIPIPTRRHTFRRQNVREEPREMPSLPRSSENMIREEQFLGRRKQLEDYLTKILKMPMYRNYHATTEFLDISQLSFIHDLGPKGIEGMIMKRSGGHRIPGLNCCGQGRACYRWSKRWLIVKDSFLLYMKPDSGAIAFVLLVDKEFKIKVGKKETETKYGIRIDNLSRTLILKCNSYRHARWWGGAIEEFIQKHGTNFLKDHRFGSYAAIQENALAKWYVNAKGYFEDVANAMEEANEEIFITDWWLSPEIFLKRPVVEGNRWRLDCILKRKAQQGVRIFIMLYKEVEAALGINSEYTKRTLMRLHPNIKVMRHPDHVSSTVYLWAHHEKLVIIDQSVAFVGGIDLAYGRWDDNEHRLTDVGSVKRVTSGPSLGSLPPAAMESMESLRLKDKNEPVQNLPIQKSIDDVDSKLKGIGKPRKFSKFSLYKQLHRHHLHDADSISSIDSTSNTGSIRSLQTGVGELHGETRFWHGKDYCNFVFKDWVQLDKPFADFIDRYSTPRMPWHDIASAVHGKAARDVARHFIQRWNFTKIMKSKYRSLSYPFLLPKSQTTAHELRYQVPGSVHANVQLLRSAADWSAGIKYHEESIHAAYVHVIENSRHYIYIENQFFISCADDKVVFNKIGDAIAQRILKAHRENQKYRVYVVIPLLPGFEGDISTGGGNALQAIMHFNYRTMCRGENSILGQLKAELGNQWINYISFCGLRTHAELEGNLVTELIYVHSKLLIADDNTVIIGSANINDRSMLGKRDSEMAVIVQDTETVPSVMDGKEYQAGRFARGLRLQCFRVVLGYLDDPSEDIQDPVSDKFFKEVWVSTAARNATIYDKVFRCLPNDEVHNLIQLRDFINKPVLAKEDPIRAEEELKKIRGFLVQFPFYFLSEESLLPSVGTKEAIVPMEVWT

A549 cells [1] = experiment: IncuCyte cell growth and death assay; assay type: cell-based; settings: time-dependent
A549 cells [2] = experiment: Colony-forming assay; assay type: cell-based
Outline: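 Cells seeded at 500–1,000 per well; test compound added 48 h after seeding, with 48 h exposure. Medium was changed every 3 days and cultures kept 10 days. Colonies were fixed in 4% PFA for 20 min, stained with crystal violet for 30 min, and counted by image analysis.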

A549 cells [3] = experiment: Ki67 staining proliferation assay; assay type: cell-based
[4] = tested on: EGFR-RAS-mediated signaling pathways; experiment: Immunoblot of RAS downstream molecules in EGF-stimulated A549 cells; assay type: cell-based
Outline: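 Lysates made in passive buffer with protease and phosphatase inhibitor cocktail, boiled 5 min, then separated by SDS-PAGE and transferred to PVDF. Membranes blocked in TBS-T with 5% BSA and probed overnight at 4 °C for phospho- and total Akt, ERK and IκBα. HRP-conjugated secondary antibodies and chemiluminescence were used for detection.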

KRAS = experiment: RAS activation assay in KRAS-transfected cells; assay type: cell-based
Outline: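 Cells treated with test compound for 24 h and lysed with protease inhibitor, then spun at 13,000 rpm for 10 min at 4 °C. Lysate (800 μg) was incubated overnight at 4 °C with GST-Raf1-RBD beads and washed three times. Bound RAS-GTP was eluted in SDS buffer, heated at 100 °C for 5 min, and immunoblotted for RAS.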

A549 cells [5] = experiment: In vitro phagocytosis assay; assay type: cell-based, human; settings: A549 cocultured with PMA-activated THP-1
Outline: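 A549 cells treated with test compound for 48 h in RPMI with 10% FBS, then labelled with 1 μM CFSE. THP-1 cells were differentiated with PMA for 36 h, and 5 × 10^5 were co-incubated with equal CFSE-labelled cells in serum-free RPMI for 2 h. After Fc block and PerCP-Cy5.5 anti-CD11b staining (20 min, 4 °C), CFSE+CD11b+ cells were counted by flow cytometry in at least three independent experiments.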

LLC mouse lung cells = experiment: LLC lung cancer syngeneic model in C57BL/6 mice; assay type: in vivo
Outline: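 Male C57BL/6 mice (6 weeks old) received 3 × 10^5 LLC cells in PBS subcutaneously in the flank. From day 7 they were randomised to vehicle PO daily or test compound 10 mg/kg PO every other day, for 3 weeks. Tumour IHC used citrate antigen retrieval, blocking with 0.3% H2O2 and 2.5% horse serum, primary antibodies overnight at 4 °C, HRP/ABC with DAB, and hematoxylin counterstain. CD163 was assessed by immunofluorescence.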

[6] = tumor tissue immunofluorescence

## N-(3,5-Bis(trifluoromethyl)phenyl)-3-(1H-indol-3-yl)propanamide [3r]
L425A mutant PLD1
  PLD activity: significantly suppressed
A549 cells [1]
  death of A549 cells: increased
  proliferation of A549 cells: significantly suppressed
A549 cells [2]
  colony formation: significantly inhibited
A549 cells [3]
  Ki67-positive proliferation: significantly inhibited
[4]
  phospho-Akt, phospho-ERK, and phospho-IkBα levels: markedly reduced
KRAS
  KRAS activation: inhibited
A549 cells [5]
  CD11b^+CFSE^+ macrophages (phagocytosis): significantly increased
LLC mouse lung cells; 10 mg/kg PO every other day, C57BL/6, LLC
  tumor formation: significantly attenuated
LLC mouse lung cells; IHC
  apoptosis in tumor tissue (active caspase 3 IHC): enhanced
  proliferation in tumor tissue (Ki67 IHC): reduced
LLC mouse lung cells; tumor tissue IHC
  expression of ’eat-me’ signals (calreticulin): increased
  levels of RAS and downstream molecules (p-ERK, p-Akt, p-IKBα): decreased
  levels of ’don’t eat-me’ signals (CD47, CD24, PD-L1): reduced
LLC mouse lung cells; [6]
  population of CD4^+ and IL-17^+ Th17 cells: increased
  population of CD80^+ pro-inflammatory M1 macrophages: increased
  population of CD163^+ anti-inflammatory M2 macrophages: decreased
  population of cytotoxic CD8^+ T cells: increased
LLC mouse lung cells; tumor-bearing mice vs vehicle
  size and weight of the spleen: recovered

Source: publication PMC11913021 (Journal of Medicinal Chemistry, 2024)
